ChEMBL document CHEMBL1152462, “Betulinic acid derivatives that target gp120 and inhibit multiple genetic subtypes of human immunodeficiency virus type 1” (Antimicrob Agents Chemother, 2008)
pIC50: −log10 of the molar value.

Experiments:
[1] = system: Human immunodeficiency virus 1; test: Antiviral activity against HIV1 5768.4 infected in human TZM-b1 cells assessed as inhibition of viral infection after 2 days postinfection by luciferase reporter gene assay; format: functional, organism-based; conditions: Human immunodeficiency virus 1, 5768.4, TZM-b1, 48 h
Procedure, shortened: (§1)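 Single-round infection of TZM-bl cells with 200 TCID50 of virus in the presence of varying compound concentrations, top concentration 15 µM. After 2 days, medium was removed and Bright-Glo reagent added to read luminescence. IC50 is the concentration giving 50% reduction in luciferase RLU relative to virus-control wells.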

[2] = system: Human immunodeficiency virus 1; test: Antiviral activity against HIV1 Q23.71 infected in human TZM-b1 cells assessed as inhibition of viral infection after 2 days postinfection by luciferase reporter gene assay; format: functional, organism-based; conditions: Human immunodeficiency virus 1, Q23.71, TZM-b1, 48 h; procedure, shortened: as §1
[3] = system: Human immunodeficiency virus 1; test: Antiviral activity against HIV1 ZM197M.PB7 infected in human TZM-b1 cells assessed as inhibition of viral infection after 2 days postinfection by luciferase reporter gene assay; format: functional, organism-based; conditions: Human immunodeficiency virus 1, ZM197M.PB7, TZM-b1, 48 h; procedure, shortened: as §1
[4] = system: Human immunodeficiency virus 1; test: Antiviral activity against HIV1 RHPA4259.7 infected in human TZM-b1 cells assessed as inhibition of viral infection after 2 days postinfection by luciferase reporter gene assay; format: functional, organism-based; conditions: Human immunodeficiency virus 1, RHPA4259.7, TZM-b1, 48 h; procedure, shortened: as §1
[5] = Cytotoxicity against human TZM-bl cells at 15 uM after 2 days by trypan blue exclusion assay; format: cell-based; conditions: 48 h
[6] = system: Human immunodeficiency virus 1; test: Antiviral activity against HIV1 NL4-3 infected in human TZM-b1 cells assessed as inhibition of viral infection after 2 days postinfection by luciferase reporter gene assay; format: functional, organism-based; conditions: Human immunodeficiency virus 1, NL4-3, TZM-b1, 48 h; procedure, shortened: as §1
[7] = system: Human immunodeficiency virus 1; test: Antiviral activity against HIV1 ZM109F.PB4 infected in human TZM-b1 cells assessed as inhibition of viral infection after 2 days postinfection by luciferase reporter gene assay; format: functional, organism-based; conditions: Human immunodeficiency virus 1, ZM109F.PB4, TZM-b1, 48 h; procedure, shortened: as §1
[8] = system: Human immunodeficiency virus 1; test: Antiviral activity against HIV1 Du123.6 infected in human TZM-b1 cells assessed as inhibition of viral infection after 2 days postinfection by luciferase reporter gene assay; format: functional, organism-based; conditions: Human immunodeficiency virus 1, Du123.6, TZM-b1, 48 h; procedure, shortened: as §1
[9] = system: Human immunodeficiency virus 1; test: Antiviral activity against HIV1 Q168.a2 infected in human TZM-b1 cells assessed as inhibition of viral infection after 2 days postinfection by luciferase reporter gene assay; format: functional, organism-based; conditions: Human immunodeficiency virus 1, Q168.a2, TZM-b1, 48 h; procedure, shortened: as §1
[10] = system: Human immunodeficiency virus 1; test: Antiviral activity against HIV1 TRO.11 infected in human TZM-b1 cells assessed as inhibition of viral infection after 2 days postinfection by luciferase reporter gene assay; format: functional, organism-based; conditions: Human immunodeficiency virus 1, TRO.11, TZM-b1, 48 h; procedure, shortened: as §1
[11] = system: Human immunodeficiency virus 1; test: Antiviral activity against HIV1 CAP244.2.00.D3 infected in human TZM-b1 cells assessed as inhibition of viral infection after 2 days postinfection by luciferase reporter gene assay; format: functional, organism-based; conditions: Human immunodeficiency virus 1, CAP244.2.00.D3, TZM-b1, 48 h; procedure, shortened: as §1
[12] = Cytotoxicity against human TZM-bl cells after 2 days by trypan blue exclusion assay; format: cell-based; conditions: 48 h
[13] = system: Human immunodeficiency virus 1; test: Antiviral activity against HIV1 HXB2 infected in human TZM-b1 cells assessed as inhibition of viral infection after 2 days postinfection by luciferase reporter gene assay; format: functional, organism-based; conditions: Human immunodeficiency virus 1, HXB2, TZM-b1, 48 h; procedure, shortened: as §1
[14] = system: Human immunodeficiency virus 1; test: Antiviral activity against HIV1 Q769.d22 infected in human TZM-b1 cells assessed as inhibition of viral infection after 2 days postinfection by luciferase reporter gene assay; format: functional, organism-based; conditions: Human immunodeficiency virus 1, Q769.d22, TZM-b1, 48 h; procedure, shortened: as §1
[15] = system: Human immunodeficiency virus 1; test: Antiviral activity against HIV1 ZM55F.PB28a infected in human TZM-b1 cells assessed as inhibition of viral infection after 2 days postinfection by luciferase reporter gene assay; format: functional, organism-based; conditions: Human immunodeficiency virus 1, ZM55F.PB28a, TZM-b1, 48 h; procedure, shortened: as §1
[16] = system: Human immunodeficiency virus 1; test: Antiviral activity against HIV1 ZM214M.PL15 infected in human TZM-b1 cells assessed as inhibition of viral infection after 2 days postinfection by luciferase reporter gene assay; format: functional, organism-based; conditions: Human immunodeficiency virus 1, ZM214M.PL15, TZM-b1, 48 h; procedure, shortened: as §1
[17] = system: Human immunodeficiency virus 1; test: Antiviral activity against HIV1 6535.3 infected in human TZM-b1 cells assessed as inhibition of viral infection after 2 days postinfection by luciferase reporter gene assay; format: functional, organism-based; conditions: Human immunodeficiency virus 1, 6535.3, TZM-b1, 48 h; procedure, shortened: as §1
[18] = system: Human immunodeficiency virus 1; test: Antiviral activity against HIV1 Du422.1 infected in human TZM-b1 cells assessed as inhibition of viral infection after 2 days postinfection by luciferase reporter gene assay; format: functional, organism-based; conditions: Human immunodeficiency virus 1, Du422.1, TZM-b1, 48 h; procedure, shortened: as §1
[19] = system: Human immunodeficiency virus 1; test: Antiviral activity against HIV1 WITO4160.33 infected in human TZM-b1 cells assessed as inhibition of viral infection after 2 days postinfection by luciferase reporter gene assay; format: functional, organism-based; conditions: Human immunodeficiency virus 1, WITO4160.33, TZM-b1, 48 h; procedure, shortened: as §1
[20] = system: Human immunodeficiency virus 1; test: Antiviral activity against HIV1 SS1196.1 infected in human TZM-b1 cells assessed as inhibition of viral infection after 2 days postinfection by luciferase reporter gene assay; format: functional, organism-based; conditions: Human immunodeficiency virus 1, SS1196.1, TZM-b1, 48 h; procedure, shortened: as §1
[21] = system: Human immunodeficiency virus 1; test: Antiviral activity against HIV1 CAP.2.00.G3 infected in human TZM-b1 cells assessed as inhibition of viral infection after 2 days postinfection by luciferase reporter gene assay; format: functional, organism-based; conditions: Human immunodeficiency virus 1, CAP.2.00.G3, TZM-b1, 48 h; procedure, shortened: as §1
[22] = system: Human immunodeficiency virus 1; test: Antiviral activity against HIV1 Q259.d2.17 infected in human TZM-b1 cells assessed as inhibition of viral infection after 2 days postinfection by luciferase reporter gene assay; format: functional, organism-based; conditions: Human immunodeficiency virus 1, Q259.d2.17, TZM-b1, 48 h; procedure, shortened: as §1
[23] = system: Human immunodeficiency virus 1; test: Antiviral activity against HIV1 Q461.e2 infected in human TZM-b1 cells assessed as inhibition of viral infection after 2 days postinfection by luciferase reporter gene assay; format: functional, organism-based; conditions: Human immunodeficiency virus 1, Q461.e2, TZM-b1, 48 h; procedure, shortened: as §1
[24] = system: Human immunodeficiency virus 1; test: Antiviral activity against HIV1 QH0515.1 infected in human TZM-b1 cells assessed as inhibition of viral infection after 2 days postinfection by luciferase reporter gene assay; format: functional, organism-based; conditions: Human immunodeficiency virus 1, QH0515.1, TZM-b1, 48 h; procedure, shortened: as §1
[25] = system: Human immunodeficiency virus 1; test: Antiviral activity against HIV1 REJO4541.67 infected in human TZM-b1 cells assessed as inhibition of viral infection after 2 days postinfection by luciferase reporter gene assay; format: functional, organism-based; conditions: Human immunodeficiency virus 1, REJO4541.67, TZM-b1, 48 h; procedure, shortened: as §1
[26] = system: Human immunodeficiency virus 1; test: Antiviral activity against HIV1 Q842.d12 infected in human TZM-b1 cells assessed as inhibition of viral infection after 2 days postinfection by luciferase reporter gene assay; format: functional, organism-based; conditions: Human immunodeficiency virus 1, Q842.d12, TZM-b1, 48 h; procedure, shortened: as §1
[27] = system: Human immunodeficiency virus 1; test: Antiviral activity against HIV1 Du151.2 infected in human TZM-b1 cells assessed as inhibition of viral infection after 2 days postinfection by luciferase reporter gene assay; format: functional, organism-based; conditions: Human immunodeficiency virus 1, Du151.2, TZM-b1, 48 h; procedure, shortened: as §1

| Compound | pIC50 [1] | pIC50 [2] | pIC50 [3] | pIC50 [4] | Activity [5] | pIC50 [6] | pIC50 [7] | pIC50 [8] | pIC50 [9] | pIC50 [10] | pIC50 [11] | pIC50 [12] | pIC50 [14] | pIC50 [15] | pIC50 [16] | pIC50 [18] | pIC50 [20] | pIC50 [21] | pIC50 [22] | pIC50 [23] | further results |
| --- | --- | --- | --- | --- | --- | --- | --- | --- | --- | --- | --- | --- | --- | --- | --- | --- | --- | --- | --- | --- | --- |
| C=C(C)[C@@H]1CC[C@]2(C(=O)NCCCCCCCNC(C)=O)CC[C@]3(C)[C@H](CC[C@@H]4[C@@]5(C)CC[C@H](O)C(C)(C)[C@@H]5CC[C@]43C)[C@@H]12 | 6.35 | 6.35 | 7.05 | 6.19 | Non-toxic | 6.96 | 6.40 | 7.10 | 6.51 | 6.10 | 6.40 | < 4.30 | 5.43 | 6.47 | 7.32 | 6.77 | 6.66 | 6.85 | 6.55 | 6.42 | pIC50 [13]: 7.15; pIC50 [17]: 5.99; pIC50 [19]: 6.85; pIC50 [24]: 5.98; pIC50 [25]: 6.07; pIC50 [26]: 6.41; pIC50 [27]: 6.72 |
| enfuvirtide | 5.84 | 6.04 | 5.65 | 6.12 | Non-toxic | 5.72 | 7.05 | 6.48 | 6.11 | 5.78 | 5.74 | < 4.30 | 5.65 | 6.15 | 5.57 | 6.25 | 5.99 | 5.65 | 6.00 | 5.76 | pIC50 [24]: 5.65; pIC50 [25]: 5.95; pIC50 [26]: 5.61; pIC50 [27]: 6.35 |
